Data from the M2OR odorant receptor database.
Changes are numbered by the printed parent chain.

Columns and labels:
Conditions in all cases: stereoisomer not certain
[1] = target: T1, OR2W1 (Homo sapiens) (UniProt Q9Y3N9)
T1 sequence (whole entry): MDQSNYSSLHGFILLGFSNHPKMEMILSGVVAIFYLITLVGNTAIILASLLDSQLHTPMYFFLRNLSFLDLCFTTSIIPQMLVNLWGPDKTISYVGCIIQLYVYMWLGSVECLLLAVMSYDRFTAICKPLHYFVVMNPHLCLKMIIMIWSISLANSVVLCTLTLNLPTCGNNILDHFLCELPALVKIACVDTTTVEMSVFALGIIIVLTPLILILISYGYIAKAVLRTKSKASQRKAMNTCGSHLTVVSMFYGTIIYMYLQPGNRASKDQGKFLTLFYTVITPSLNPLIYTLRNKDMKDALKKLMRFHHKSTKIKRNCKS
Outline: (§1)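 Transient luciferase assays in mammalian cell lines were common, though methods varied by source. The values come from published papers and their supplementary material, with extra details from the original authors when needed. Responsive refers to a measured signal the original authors judged statistically different from baseline, and non-responsive (inactive) to the remainder.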

[2] = tested on: T2, OR2W1
T2 sequence (whole entry): T1 sequence (whole entry) with D296N
Outline: as §1

[3] = tested on: T3, OR2W1; remark: listed apart in the source
T3 sequence (whole entry): T1 sequence (whole entry) with M81V
Outline: as §1

[4] = target: T4, OR3A1 (Homo sapiens) (UniProt P47881)
T4 sequence (whole entry): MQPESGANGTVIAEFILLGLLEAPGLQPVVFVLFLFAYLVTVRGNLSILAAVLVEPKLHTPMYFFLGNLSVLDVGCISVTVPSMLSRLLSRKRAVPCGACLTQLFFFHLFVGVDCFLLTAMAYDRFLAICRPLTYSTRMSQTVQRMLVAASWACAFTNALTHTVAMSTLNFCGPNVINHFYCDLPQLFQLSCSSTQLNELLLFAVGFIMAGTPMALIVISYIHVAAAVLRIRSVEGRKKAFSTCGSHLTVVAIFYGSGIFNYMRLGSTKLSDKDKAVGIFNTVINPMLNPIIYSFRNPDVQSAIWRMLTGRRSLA
Outline: as §1

[5] = target: T5, OR2W3 (Homo sapiens) (UniProt Q7Z3T1)
T5 sequence (whole entry): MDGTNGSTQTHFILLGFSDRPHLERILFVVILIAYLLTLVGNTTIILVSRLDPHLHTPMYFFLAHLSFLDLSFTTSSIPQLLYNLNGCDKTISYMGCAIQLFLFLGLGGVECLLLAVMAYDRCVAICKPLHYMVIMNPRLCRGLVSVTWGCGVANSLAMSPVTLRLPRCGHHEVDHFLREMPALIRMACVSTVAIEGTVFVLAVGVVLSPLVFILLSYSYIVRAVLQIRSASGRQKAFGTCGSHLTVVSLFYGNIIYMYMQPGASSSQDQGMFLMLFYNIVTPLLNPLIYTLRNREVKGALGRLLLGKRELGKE
Outline: as §1
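Also: active if original authors judged signal statistically different from baseline.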

Compound	odorant receptor agonist call [1]	odorant receptor agonist call [2]	odorant receptor agonist call [3]	odorant receptor agonist call [4]	odorant receptor agonist call [5]
C=Cc1ccc(O)cc1	active	active	active	–	–
OCCc1ccccc1	active	active	inactive	inactive	–
COCCC(C)(C)S	active	active	inactive	–	–
CCCCCCCCO	active	–	–	–	inactive
CCCCOCC(C)O (stereo not drawn)	–	–	–	–	inactive
CC(C)CC=O	inactive	–	–	inactive	–
C=CC(=C)CCC=C(C)C	active	active	active	–	–
CC(=O)OCCC(C)C	active	active	active	–	–
CCCCCCCC(=O)OC	–	–	–	–	inactive
C=C1CCC2(C(C)C)CC12 (stereo not drawn)	active	active	inactive	–	–
CCCCCCC1CCC(=O)O1 (stereo not drawn)	active	active	active	–	–
CC(C)=CCCC(C)=CCO	inactive	–	inactive	–	inactive
CC1=CCC2CC1C2(C)C (stereo not drawn)	inactive	–	–	–	inactive
CCC(=O)O	inactive	–	–	–	inactive
C=CC(=O)CCCCC	active	active	active	–	–
CCCCCCCCCCCCCCCCCC(=O)OCC	–	–	–	–	inactive
C=C(C)C1CC=C(C)CC1 (stereo not drawn)	active	active	active	–	inactive
CCCCCc1ccccn1	active	active	active	–	–
C=C1CCC2CC1C2(C)C (stereo not drawn)	inactive	–	–	–	inactive
